# Laboratory results: ChEMBL document CHEMBL1165950, “Design and synthesis of new potent anticancer pyrazoles with high FLT3 kinase inhibitory selectivity” (Bioorg Med Chem, 2010)
# Assays:
# Assay type in all cases: functional
# [1] = system: K562; test: Cytotoxicity against human K562 cells assessed as cell growth at 10 uM after 48 hrs by sulforhodamine B assay; details: K562, 48 h, read-out: Activity
# [2] = system: KM12; test: Cytotoxicity against human KM12 cells assessed as cell growth at 100 nM after 48 hrs by sulforhodamine B assay; details: KM12, 48 h, read-out: Activity
# [3] = system: M14; test: Cytotoxicity against human M14 cells assessed as cell growth at 0.001 uM after 48 hrs by sulforhodamine B assay; details: M14, 48 h, read-out: Activity
# [4] = system: SN12C; test: Cytotoxicity against human SN12C cells assessed as cell growth at 0.01 uM after 48 hrs by sulforhodamine B assay; details: read-out: Activity
# [5] = system: OVCAR-5; test: Cytotoxicity against human OVCAR5 cells assessed as cell growth at 100 nM after 48 hrs by sulforhodamine B assay; details: OVCAR-5, 48 h, read-out: Activity
# [6] = system: COLO 205; test: Cytotoxicity against human COLO205 cells assessed as cell growth at 0.01 uM after 48 hrs by sulforhodamine B assay; details: COLO 205, 48 h, read-out: Activity
# Outline: (§1)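 NCI-60 five-dose screen. Cells were grown in RPMI 1640 with 5% FBS and 2 mM L-glutamine, plated at 5000–40,000 cells/well and preincubated for 24 h. Time-zero plates were TCA-fixed. DMSO-solubilized drug was added at five concentrations (10-fold or ½-log serial dilutions) for 48 h at 37 °C, 5% CO2. Cells were TCA-fixed, stained with 0.4% SRB and read at 515 nm. Percent growth used time-zero, control and test absorbances.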
# [7] = system: HOP-62; test: Cytotoxicity against human HOP62 cells assessed as cell growth at 10 uM after 48 hrs by sulforhodamine B assay; details: HOP-62, 48 h, read-out: Activity
# [8] = system: NCI-H522; test: Growth inhibition of human NCI-H522 cells after 48 hrs by sulforhodamine B assay; details: NCI-H522, 48 h; for CC50: read-out: LC50 (the source's name)
# Outline: (§2)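 NCI 60-cell screen, five-dose mode. Cells grown in RPMI 1640 with 5% FBS and 2 mM L-glutamine and plated at 5000-40,000 cells/well according to doubling time. After 24 h preincubation, a Tz plate was TCA-fixed. Five concentrations (10-fold or 1/2 log dilutions) were applied for 48 h at 37 °C. SRB staining read at 515 nm. IC50 taken from [(Ti-Tz)/(C-Tz)]×100 = 50.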
# [9] = system: M14; test: Cytotoxicity against human M14 cells assessed as cell growth at 10 uM after 48 hrs by sulforhodamine B assay; details: M14, 48 h, read-out: Activity
# [10] = system: HOP-62; test: Cytotoxicity against human HOP62 cells assessed as cell growth at 0.001 uM after 48 hrs by sulforhodamine B assay; details: HOP-62, 48 h, read-out: Activity
# [11] = system: LOX IMVI; test: Cytotoxicity against human LOXIMVI cells assessed as cell growth at 1 uM after 48 hrs by sulforhodamine B assay; details: read-out: Activity
# [12] = system: OVCAR-3; test: Cytotoxicity against human OVCAR-3 cells assessed as cell growth at 0.01 uM after 48 hrs by sulforhodamine B assay; details: OVCAR-3, 48 h, read-out: Activity
# [13] = system: NCI/ADR-RES; test: Growth inhibition of human NCI/ADR-RES cells after 48 hrs by sulforhodamine B assay; details: for CC50: read-out: LC50 (the source's name); outline: as §2
# [14] = system: HCT-15; test: Cytotoxicity against human HCT15 cells assessed as cell growth at 0.001 uM after 48 hrs by sulforhodamine B assay; details: HCT-15, 48 h, read-out: Activity
# [15] = system: 786-0; test: Cytotoxicity against human 786-0 cells assessed as cell growth at 0.01 uM after 48 hrs by sulforhodamine B assay; details: 786-0, 48 h, read-out: Activity; outline: as §1
# [16] = system: OVCAR-5; test: Cytotoxicity against human OVCAR5 cells assessed as cell growth at 1 uM after 48 hrs by sulforhodamine B assay; details: OVCAR-5, 48 h, read-out: Activity
# [17] = system: T47D; test: Cytotoxicity against human T47D cells assessed as cell growth at 10 uM; details: read-out: Activity
# Outline: (§3)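 NCI-60 screen: cells grown in RPMI 1640 with 5% FBS and 2 mM L-glutamine, plated at 5000–40,000 cells/well according to doubling time, and preincubated 24 h at 37 °C, 5% CO2. The single 10 µM dose (DMSO stock) was added, then incubated 48 h. Cells were TCA-fixed and stained with 0.4% SRB, read at 515 nm, and growth % calculated against time-zero and control plates.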
# [18] = system: UACC-62; test: Cytotoxicity against human UACC62 cells assessed as cell growth at 0.001 uM after 48 hrs by sulforhodamine B assay; details: UACC-62, 48 h, read-out: Activity
# [19] = system: A498; test: Cytotoxicity against human A498 cells assessed as cell growth at 10 uM after 48 hrs by sulforhodamine B assay; details: A498, 48 h, read-out: Activity; outline: as §1
# [20] = system: HOP-62; test: Cytotoxicity against human HOP62 cells assessed as cell growth at 10 uM; details: read-out: Activity
# Outline: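 Single-dose NCI-60 screen at 10 µM. Cells were grown in RPMI 1640 with 5% FBS and 2 mM L-glutamine, then treated for 48 h at 37 °C. Protein was measured by SRB staining with absorbance at 515 nm. Percentage growth was recorded, and inhibition percentage was calculated as 100 minus growth percentage.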
# [21] = system: MDA-MB-435; test: Cytotoxicity against human MDA-MB-435 cells assessed as cell growth at 10 uM; details: read-out: Activity; outline: as §3
# [22] = system: Malme-3M; test: Cytotoxicity against human MALME-3M cells assessed as cell growth at 0.01 uM after 48 hrs by sulforhodamine B assay; details: read-out: Activity
# [23] = system: SK-MEL-2; test: Cytotoxicity against human SK-MEL-2 cells assessed as cell growth at 0.001 uM after 48 hrs by sulforhodamine B assay; details: SK-MEL-2, 48 h, read-out: Activity
# [24] = system: T47D; test: Growth inhibition of human T47D cells after 48 hrs by sulforhodamine B assay; outline: as §2
# [25] = system: TK-10; test: Cytotoxicity against human TK10 cells assessed as cell growth at 0.01 uM after 48 hrs by sulforhodamine B assay; details: TK-10, 48 h, read-out: Activity
# [26] = system: HL-60(TB); test: Growth inhibition of human HL-60(TB) cells after 48 hrs by sulforhodamine B assay; details: HL-60, 48 h
# Outline: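 NCI 60-cell SRB screen. Cells in RPMI 1640 with 5% FBS and 2 mM L-glutamine are preincubated 24 h, then exposed to five concentrations (10-fold or 1/2-log dilutions from DMSO stock) for 48 h at 37 °C. Suspension cells are fixed with 80% TCA (final 16%), and A515 is read. IC50 is taken as the concentration where [(Ti−Tz)/(C−Tz)]×100 = 50, i.e. 50% reduction in net protein increase.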
# [27] = system: OVCAR-8; test: Cytotoxicity against human OVCAR8 cells assessed as cell growth at 1 uM after 48 hrs by sulforhodamine B assay; details: OVCAR-8, 48 h, read-out: Activity
# [28] = system: SF-539; test: Cytotoxicity against human SF539 cells assessed as cell growth at 0.001 uM after 48 hrs by sulforhodamine B assay; details: SF-539, 48 h, read-out: Activity
Compound,growth at 10 µM [1] [%],growth at 0.1 µM [2] [%],growth at 0.001 µM [3] [%],growth at 0.01 µM [4] [%],growth at 0.1 µM [5] [%],growth at 0.01 µM [6] [%],growth at 10 µM [7] [%],GI50 [8] [µM],TGI [8] [µM],CC50 [8] [µM],growth at 10 µM [9] [%],growth at 0.001 µM [10] [%],growth at 1 µM [11] [%],growth at 0.01 µM [12] [%],GI50 [13] [µM],TGI [13] [µM],CC50 [13] [µM],growth at 0.001 µM [14] [%],growth at 0.01 µM [15] [%],growth at 1 µM [16] [%],also measured
COc1cc(C)cc(-c2c(-c3ccnc(-c4ccc(C(C)=O)cc4)c3)cnn2CC#N)c1,15,85,95,93,89,102,11,1.93,6.96,> 100,2,94,19,106,2.87,> 100,> 100,94,98,60,growth at 10 µM [17]: 45.6%; growth at 0.001 µM [18]: 93%; growth at 10 µM [19]: 27%; growth at 10 µM [20]: 78.1%; growth at 10 µM [21]: 10.6%; growth at 0.01 µM [22]: 93%; growth at 0.001 µM [23]: 92%; GI50 [24]: 2.42 µM; LC50 [24]: > 100 µM; TGI [24]: 8.02 µM; growth at 0.01 µM [25]: 100%; GI50 [26]: 2.26 µM; LC50 [26]: > 100 µM; TGI [26]: 6.5 µM; growth at 1 µM [27]: 8%; growth at 0.001 µM [28]: 92%
Cc1cc(O)cc(-c2nn(CC#N)cc2-c2ccnc(-c3ccc(Oc4ccccc4)cc3)c2)c1,-2,85,95,88,82,99,-93,2.72,10.4,35.1,-94,93,-91,103,2.06,4.56,15.8,94,95,35,growth at 10 µM [17]: 14.2%; growth at 0.001 µM [18]: 92%; growth at 10 µM [19]: -92%; growth at 10 µM [20]: 99.3%; growth at 10 µM [21]: 60.5%; growth at 0.01 µM [22]: 77%; growth at 0.001 µM [23]: 91%; GI50 [24]: 2.04 µM; LC50 [24]: 39.1 µM; TGI [24]: 5.81 µM; growth at 0.01 µM [25]: 99%; GI50 [26]: 2.25 µM; LC50 [26]: > 100 µM; TGI [26]: 5.94 µM; growth at 1 µM [27]: -30%; growth at 0.001 µM [28]: 88%
COc1cc(C)cc(-c2nn(CC#N)cc2-c2ccnc(-c3ccc(N(C)C)cc3)c2)c1,3,10,96,90,79,116,-13,0.196,0.492,3.24,-16,108,5,95,0.253,0.655,> 100,99,96,31,growth at 10 µM [17]: 39%; growth at 0.001 µM [18]: 91%; growth at 10 µM [19]: -33%; growth at 10 µM [20]: 18.9%; growth at 10 µM [21]: -22.6%; growth at 0.01 µM [22]: 91%; growth at 0.001 µM [23]: 117%; GI50 [24]: 0.475 µM; LC50 [24]: > 100 µM; TGI [24]: 17.3 µM; growth at 0.01 µM [25]: 119%; GI50 [26]: 0.293 µM; LC50 [26]: > 100 µM; TGI [26]: 0.923 µM; growth at 1 µM [27]: 14%; growth at 0.001 µM [28]: 102%
Cc1cc(O)cc(-c2nn(CC#N)cc2-c2ccnc(-c3ccc(N(C)C)cc3)c2)c1,-6,66,96,90,97,95,-22,1.93,7.14,68.1,-75,92,29,91,2.54,7.93,> 100,86,88,64,growth at 10 µM [17]: 17.7%; growth at 0.001 µM [18]: 90%; growth at 10 µM [19]: -33%; growth at 10 µM [20]: 36.5%; growth at 10 µM [21]: -43.2%; growth at 0.01 µM [22]: 92%; growth at 0.001 µM [23]: 94%; GI50 [24]: 2.59 µM; LC50 [24]: > 100 µM; TGI [24]: 12.4 µM; growth at 0.01 µM [25]: 107%; GI50 [26]: 3.14 µM; LC50 [26]: > 100 µM; TGI [26]: 12.9 µM; growth at 1 µM [27]: 27%; growth at 0.001 µM [28]: 97%
COc1cc(C)cc(-c2nn(CC#N)cc2-c2ccc(-c3cccc(C(C)=O)c3)nc2)c1,9,75,94,88,68,100,-12,1.64,6.72,> 100,-43,84,23,104,1.31,6.06,> 100,95,97,21,growth at 10 µM [17]: 11.6%; growth at 0.001 µM [18]: 94%; growth at 10 µM [19]: -55%; growth at 10 µM [20]: 32.1%; growth at 10 µM [21]: -27.8%; growth at 0.01 µM [22]: 85%; growth at 0.001 µM [23]: 89%; GI50 [24]: 2.23 µM; LC50 [24]: > 100 µM; TGI [24]: 8.23 µM; growth at 0.01 µM [25]: 100%; GI50 [26]: 1.78 µM; LC50 [26]: > 100 µM; TGI [26]: 15.1 µM; growth at 1 µM [27]: 14%; growth at 0.001 µM [28]: 94%
